A word on the IC50: it is the concentration that gives 50% inhibition. The half-life is the time in which the quantity being followed falls by half. As a reminder, the Cmax is the highest concentration seen after dosing. One may read the bioavailability as the share of a dose that reaches the circulation, judged against a reference dose that is usually intravenous. A low value points to little systemic uptake. For orientation: clearance means the volume of plasma or blood freed of the substance per unit of time. Read a low clearance as inefficient removal.

Series [1] concerns the target T1, Tyrosine-protein kinase receptor UFO (Homo sapiens, UniProt P30530).
T1 sequence (P30530 whole entry): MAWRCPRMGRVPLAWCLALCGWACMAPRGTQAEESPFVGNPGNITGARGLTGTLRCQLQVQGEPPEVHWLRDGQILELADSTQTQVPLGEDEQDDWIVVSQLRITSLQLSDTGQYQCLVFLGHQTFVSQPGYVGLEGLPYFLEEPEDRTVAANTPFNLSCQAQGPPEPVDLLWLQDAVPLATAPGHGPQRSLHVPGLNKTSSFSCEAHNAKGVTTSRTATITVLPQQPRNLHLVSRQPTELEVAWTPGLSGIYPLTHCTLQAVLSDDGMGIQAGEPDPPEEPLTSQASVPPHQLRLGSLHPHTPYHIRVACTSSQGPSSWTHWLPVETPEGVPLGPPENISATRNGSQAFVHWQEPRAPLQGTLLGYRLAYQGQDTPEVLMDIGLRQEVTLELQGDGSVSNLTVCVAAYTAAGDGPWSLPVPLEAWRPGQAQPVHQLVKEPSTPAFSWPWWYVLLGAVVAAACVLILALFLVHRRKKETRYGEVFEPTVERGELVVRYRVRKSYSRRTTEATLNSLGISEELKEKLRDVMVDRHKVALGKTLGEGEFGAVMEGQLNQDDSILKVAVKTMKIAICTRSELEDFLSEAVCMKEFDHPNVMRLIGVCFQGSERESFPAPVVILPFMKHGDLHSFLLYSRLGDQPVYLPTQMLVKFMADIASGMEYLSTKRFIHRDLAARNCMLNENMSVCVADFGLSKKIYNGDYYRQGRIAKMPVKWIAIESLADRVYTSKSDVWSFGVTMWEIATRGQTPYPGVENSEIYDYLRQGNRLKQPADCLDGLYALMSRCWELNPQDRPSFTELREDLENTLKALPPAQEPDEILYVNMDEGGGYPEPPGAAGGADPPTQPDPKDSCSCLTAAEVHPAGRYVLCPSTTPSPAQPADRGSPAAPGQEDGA
Kind of series: Inhibition of human Axl using KKSRGDYMTMQIG as substrate incubated for 40 mins in the presence of [gamma33P]ATP by scintillation counting analysis.

In series [2] the target is Aurora kinase B (Homo sapiens, UniProt Q96GD4). Kind of series: Inhibition of human Aurora B using AKRRRLSSLRA as substrate incubated for 40 mins in the presence of [gamma33P]ATP by scintillation counting analysis. The gist of the method:
(§1)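 Human kinase, radiometric: incubated in 8 mM MOPS pH 7.0, 0.2 mM EDTA, 10 mM magnesium acetate with [γ-33P]-ATP; started by Mg/ATP mix, 40 min at room temperature, stopped with phosphoric acid to 0.5%. Spotted on P30 filtermat, washed 4×4 min in 0.425% phosphoric acid and once in methanol, dried, scintillation counted.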

In series [3] the target is Tyrosine-protein kinase JAK2 (Homo sapiens, UniProt O60674). Kind of series: Inhibition of human JAK2 using KTFCGTPEYLAPEVRREPRILSEEEQEMFRDFDYIADWC as substrate incubated for 40 mins in the presence of [gamma33P]ATP by scintillation counting analysis. Summed up: as §1
Series [4] deals with ALK tyrosine kinase receptor (Homo sapiens, UniProt Q9UM73). Kind of series: Inhibition of human ALK using KKKSPGEYVNIEFG as substrate incubated for 40 mins in the presence of [gamma33P]ATP by scintillation counting analysis. Summed up:
as §1

Series [5] can be described thus: Metabolic stability in human liver microsomes assessed as half-life preincubated for 10 mins followed by NADPH addition and measured upto 60 mins by LC-MS/MS analysis. The format is ADME, Microsome. The note with it: time < 70 min. On the technique in general: Microsomes from liver hold many membrane-bound enzymes, among them those of drug oxidation.
A short description of series [6]: Metabolic stability in human liver microsomes assessed as intrinsic clearance preincubated for 10 mins followed by NADPH addition and measured upto 60 mins by LC-MS/MS analysis. The series is classed as ADME, Microsome. The note with it: time < 70 min, read-out: CLH.
Series [7] in a line: Intrinsic clearance in human. The series is classed as ADME.
Series [8] in a line: Metabolic stability in rat liver microsomes assessed as half-life preincubated for 10 mins followed by NADPH addition and measured upto 60 mins by LC-MS/MS analysis. The series is classed as ADME, Microsome. The note with it: time < 70 min.
Series [9] in a line: Metabolic stability in rat liver microsomes assessed as intrinsic clearance preincubated for 10 mins followed by NADPH addition and measured upto 60 mins by LC-MS/MS analysis. The series is classed as ADME, Microsome. The note with it: time < 70 min, read-out: CLH.
Series [10] in a line: Intrinsic clearance in rat. The format is ADME.
The nature of series [11]: AUC (0 to last) in Sprague-Dawley rat at 5 mg/kg, po measured upto 24 hrs by LC-MS/MS analysis. The note with it: in vivo. The series is classed as ADME, organism-based. Further details: dose 5 mg/kg, time < 24 hrs, route po.
A short description of series [12]: Cmax in Sprague-Dawley rat at 5 mg/kg, po measured upto 24 hrs by LC-MS/MS analysis. The series is classed as ADME, organism-based. Further details: dose 5 mg/kg, time < 24 hrs, route po. The note with it: in vivo.
Series [13] in a line: Half-life in Sprague-Dawley rat at 5 mg/kg, po measured upto 24 hrs by LC-MS/MS analysis. The format is ADME, organism-based. The note with it: in vivo.
The nature of series [14]: Oral bioavailability in Sprague-Dawley rat at 5 mg/kg measured upto 24 hrs by LC-MS/MS analysis. The format is ADME, organism-based. The note with it: in vivo.
The nature of series [15]: AUC (0 to last) in Sprague-Dawley rat at 1 mg/kg, iv measured upto 24 hrs by LC-MS/MS analysis. The series is classed as ADME, organism-based. Further details: dose 1 mg/kg, time < 24 hrs, route iv. The note with it: in vivo.
Series [16] can be described thus: Cmax in Sprague-Dawley rat at 1 mg/kg, iv measured upto 24 hrs by LC-MS/MS analysis. The series is classed as ADME, organism-based. Further details: time < 24 hrs, dose 1 mg/kg, route iv. The note with it: in vivo.
Series [17] can be described thus: Clearance in Sprague-Dawley rat at 1 mg/kg, iv measured upto 24 hrs by LC-MS/MS analysis. The note with it: in vivo. The series is classed as ADME, organism-based.
Series [18] is described as follows: Half-life in Sprague-Dawley rat at 1 mg/kg, iv measured upto 24 hrs by LC-MS/MS analysis. The format is ADME, organism-based. The note with it: in vivo.

Sequence of Aurora kinase B (Q96GD4 whole entry): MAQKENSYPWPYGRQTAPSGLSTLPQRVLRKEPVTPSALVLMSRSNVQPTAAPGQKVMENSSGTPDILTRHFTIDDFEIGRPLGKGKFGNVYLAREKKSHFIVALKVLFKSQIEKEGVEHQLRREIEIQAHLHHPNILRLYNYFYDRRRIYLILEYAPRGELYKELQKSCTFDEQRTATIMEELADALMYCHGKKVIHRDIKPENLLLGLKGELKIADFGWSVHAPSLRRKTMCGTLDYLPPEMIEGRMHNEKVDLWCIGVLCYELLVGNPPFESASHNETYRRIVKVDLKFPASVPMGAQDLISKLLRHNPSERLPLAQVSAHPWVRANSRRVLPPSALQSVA
Sequence of Tyrosine-protein kinase JAK2 (O60674 whole entry): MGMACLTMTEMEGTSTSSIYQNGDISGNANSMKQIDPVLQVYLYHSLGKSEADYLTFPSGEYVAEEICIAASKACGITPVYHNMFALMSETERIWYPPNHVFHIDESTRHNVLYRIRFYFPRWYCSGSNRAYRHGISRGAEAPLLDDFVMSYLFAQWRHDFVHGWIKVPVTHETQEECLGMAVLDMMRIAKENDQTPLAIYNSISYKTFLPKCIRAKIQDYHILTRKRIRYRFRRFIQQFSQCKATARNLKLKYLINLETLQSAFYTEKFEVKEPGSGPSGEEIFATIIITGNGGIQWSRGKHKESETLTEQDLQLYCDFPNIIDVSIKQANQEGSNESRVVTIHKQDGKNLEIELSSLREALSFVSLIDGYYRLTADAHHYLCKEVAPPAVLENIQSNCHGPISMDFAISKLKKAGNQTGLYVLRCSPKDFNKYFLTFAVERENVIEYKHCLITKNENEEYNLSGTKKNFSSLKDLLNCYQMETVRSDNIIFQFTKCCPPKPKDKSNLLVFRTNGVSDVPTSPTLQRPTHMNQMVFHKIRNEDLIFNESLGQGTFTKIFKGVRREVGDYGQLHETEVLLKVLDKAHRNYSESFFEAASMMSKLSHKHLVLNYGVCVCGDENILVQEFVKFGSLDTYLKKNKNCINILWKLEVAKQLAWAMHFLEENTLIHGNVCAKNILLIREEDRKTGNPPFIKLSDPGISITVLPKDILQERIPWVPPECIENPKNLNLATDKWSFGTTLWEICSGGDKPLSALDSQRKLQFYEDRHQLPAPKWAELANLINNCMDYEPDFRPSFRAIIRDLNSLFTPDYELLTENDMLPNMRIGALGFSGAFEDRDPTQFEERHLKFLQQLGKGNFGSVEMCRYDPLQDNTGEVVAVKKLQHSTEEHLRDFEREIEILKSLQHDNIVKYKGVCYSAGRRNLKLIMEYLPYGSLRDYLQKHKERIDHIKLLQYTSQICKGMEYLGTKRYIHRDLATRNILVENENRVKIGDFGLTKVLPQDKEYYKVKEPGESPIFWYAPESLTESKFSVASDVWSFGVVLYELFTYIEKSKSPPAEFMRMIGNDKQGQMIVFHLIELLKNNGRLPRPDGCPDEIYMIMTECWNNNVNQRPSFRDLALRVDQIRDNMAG
Sequence of ALK tyrosine kinase receptor (Q9UM73 whole entry): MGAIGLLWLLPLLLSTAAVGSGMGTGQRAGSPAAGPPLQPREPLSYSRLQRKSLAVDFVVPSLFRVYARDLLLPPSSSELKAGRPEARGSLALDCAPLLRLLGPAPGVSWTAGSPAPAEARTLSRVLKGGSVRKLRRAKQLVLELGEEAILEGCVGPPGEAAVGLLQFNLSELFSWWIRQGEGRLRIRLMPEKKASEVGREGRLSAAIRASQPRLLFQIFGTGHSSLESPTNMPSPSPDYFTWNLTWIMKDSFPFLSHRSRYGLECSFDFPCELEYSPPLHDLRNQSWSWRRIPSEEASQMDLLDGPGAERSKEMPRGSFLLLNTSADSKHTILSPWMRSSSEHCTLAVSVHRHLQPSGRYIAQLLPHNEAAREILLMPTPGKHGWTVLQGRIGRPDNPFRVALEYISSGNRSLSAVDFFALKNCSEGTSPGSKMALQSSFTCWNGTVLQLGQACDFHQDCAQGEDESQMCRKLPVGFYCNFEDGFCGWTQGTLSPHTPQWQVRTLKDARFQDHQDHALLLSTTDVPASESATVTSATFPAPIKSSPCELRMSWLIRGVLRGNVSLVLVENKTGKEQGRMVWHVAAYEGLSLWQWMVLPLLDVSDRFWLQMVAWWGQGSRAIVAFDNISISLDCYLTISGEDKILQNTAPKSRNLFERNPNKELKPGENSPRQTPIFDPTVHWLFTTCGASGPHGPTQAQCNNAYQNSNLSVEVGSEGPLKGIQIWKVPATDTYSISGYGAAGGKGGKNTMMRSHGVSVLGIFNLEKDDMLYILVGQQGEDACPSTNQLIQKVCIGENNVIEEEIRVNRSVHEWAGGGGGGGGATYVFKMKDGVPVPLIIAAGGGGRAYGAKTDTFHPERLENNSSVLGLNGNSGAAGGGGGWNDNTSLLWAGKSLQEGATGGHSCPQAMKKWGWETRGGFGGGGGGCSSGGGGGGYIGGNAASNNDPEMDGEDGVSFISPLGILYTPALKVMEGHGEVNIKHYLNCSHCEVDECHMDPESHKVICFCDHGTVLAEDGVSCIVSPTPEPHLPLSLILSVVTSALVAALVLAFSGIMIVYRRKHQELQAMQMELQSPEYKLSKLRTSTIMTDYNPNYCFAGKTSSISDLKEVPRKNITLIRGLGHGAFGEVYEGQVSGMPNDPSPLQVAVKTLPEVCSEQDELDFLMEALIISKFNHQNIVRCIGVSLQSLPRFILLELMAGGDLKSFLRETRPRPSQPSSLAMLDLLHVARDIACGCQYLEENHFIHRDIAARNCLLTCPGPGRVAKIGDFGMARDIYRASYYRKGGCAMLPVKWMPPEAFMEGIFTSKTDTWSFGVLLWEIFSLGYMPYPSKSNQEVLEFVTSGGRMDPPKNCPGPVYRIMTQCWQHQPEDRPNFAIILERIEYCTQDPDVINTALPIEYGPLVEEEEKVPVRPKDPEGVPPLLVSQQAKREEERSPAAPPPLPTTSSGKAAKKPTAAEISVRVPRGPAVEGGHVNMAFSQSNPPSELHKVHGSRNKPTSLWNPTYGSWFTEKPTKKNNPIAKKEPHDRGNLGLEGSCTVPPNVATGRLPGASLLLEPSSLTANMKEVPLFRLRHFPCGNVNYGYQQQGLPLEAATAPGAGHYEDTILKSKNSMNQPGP

For `Cc1nc(-c2ccccc2Nc2nc(Nc3ccc(CN4CCN(C)CC4)cc3)ncc2Cl)n[nH]1`, the IC50 came to 11 nM in [1], 4 nM in series [2], 130 nM in [3] and 500 nM in series [4].
Regarding `CC(=O)N1CCN(c2ccc(Nc3ncc(Cl)c(Nc4ccccc4-c4ncn(C(C)C)n4)n3)cc2)CC1`, the half-life in series [5] is 156 min; in series [8], 153 min; in [13], 79.2 min; in [18], 89.4 min. The CLint scaled is 11.2 mL/min/kg in series [6], 7.2 mL/min/kg in series [7], 16.2 mL/min/kg in [9] and 12.5 mL/min/kg in [10]. Besides, the AUClast in series [11] was 661 ng·h/mL; in series [15], 497 ng·h/mL. Also, the Cmax was 169 ng/mL in series [12] and 337 ng/mL in series [16]. The molecule also had a bioavailability in series [14] of 26.6%. This molecule also displayed a clearance in series [17] of 32.5 mL/min/kg.
For `CN1CCN(Cc2ccc(Nc3ncc(Cl)c(Nc4ccccc4S(=O)(=O)N(C)C)n3)cc2)CC1` [DUBERMATINIB], the half-life was 2.7 min in series [5], 4.3 min in series [8], 176 min in [13] and 106 min in [18]. The CLint scaled came out at 646 mL/min/kg in [6], 20.1 mL/min/kg in [7], 582 mL/min/kg in series [9] and 50.4 mL/min/kg in series [10]. For the same molecule, the figures for the AUClast in series [11] and in series [15] were 158 ng·h/mL and 187 ng·h/mL, respectively. Further, the Cmax was 46.8 ng/mL in [12] and 89.8 ng/mL in series [16]. The bioavailability in series [14] is 21.5%. In series [17], this molecule yielded a clearance of 82.8 mL/min/kg.
For the molecule `CN1CCc2ccc(Nc3ncc(Cl)c(Nc4ccccc4S(=O)(=O)N(C)C)n3)cc2C1`, the IC50 in series [1] turned out to be 14 nM. Besides, the half-life in series [5] and in [8] was 2.4 min throughout. Also, the CLint scaled turned out to be 720 mL/min/kg in series [6], 20.1 mL/min/kg in series [7], 1040 mL/min/kg in [9] and 52.4 mL/min/kg in series [10].
With `CN1CCC(N(C)c2ccc(Nc3ncc(Cl)c(Nc4ccccc4-c4ncn(C)n4)n3)cc2)CC1`, the half-life was found to be 74.2 min in [5] and 15.4 min in series [8]. The CLint scaled in [6] came to 23.4 mL/min/kg; in series [7] it was 11 mL/min/kg; in [9], 162 mL/min/kg; in series [10], 41.2 mL/min/kg.
Consider `CN1CC2CN(C(=O)c3ccc(Nc4ncc(Cl)c(Nc5ccccc5S(=O)(=O)N(C)C)n4)cc3)CC2C1` (stereo not drawn), for which the half-life in series [5] is 4.4 min; in series [8], 7.3 min. Also, the CLint scaled in [6] was 393 mL/min/kg; in series [7], 19.6 mL/min/kg; in series [9], 339 mL/min/kg; in series [10] it was 47.5 mL/min/kg.
In the case of `CC(=O)N1CCc2ccc(Nc3ncc(Cl)c(Nc4ccccc4S(=O)(=O)N(C)C)n3)cc2C1`, the half-life is 1.82 min in [5] and 2.3 min in series [8]. For the same molecule, the CLint scaled in series [6] was 953 mL/min/kg; in [7], 20.3 mL/min/kg; in series [9] it was 1090 mL/min/kg; in series [10] it was 52.5 mL/min/kg.
`CN1CCC(Oc2ccc(Nc3ncc(Cl)c(Nc4ccccc4-c4nnn(C)n4)n3)cc2)CC1`: the half-life in [5] is 36.2 min; in series [8], 6.4 min. Also, the CLint scaled came to 48 mL/min/kg in series [6], 14.5 mL/min/kg in series [7], 389 mL/min/kg in series [9] and 48.3 mL/min/kg in [10].

The record behind these values is ChEMBL document CHEMBL5108089, “Structure-based discovery of potent inhibitors of Axl: design, synthesis, and biological evaluation” (RSC Med Chem, 2022).
